The species entered for test [1] is Homo sapiens. The test can be described thus: Compound was tested for the inhibition of LTB4 production in human whole blood (HWB). It counts as functional. An outline of the steps:
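LTB4 generation measured in human whole blood. IC50 values are the mean of at least two independent titrations, though some values come from a single titration. Where more than two IC50 values were determined, the 95% confidence limits were within 90% of the mean.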

Test [2] is filed under the species Homo sapiens. The test can be described thus: Test inhibition of LTB4 production in human peripheral blood polymorphonuclear leukocytes (HPMN). It counts as functional. An outline of the steps: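 LTB4 generation measured in human peripheral blood polymorphonuclear leukocytes. IC50 values are the mean of at least two independent determinations, though some values come from a single titration.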

Test [3] deals with T1, Polyunsaturated fatty acid 5-lipoxygenase (Homo sapiens, UniProt P09917).
T1 sequence (P09917 whole entry): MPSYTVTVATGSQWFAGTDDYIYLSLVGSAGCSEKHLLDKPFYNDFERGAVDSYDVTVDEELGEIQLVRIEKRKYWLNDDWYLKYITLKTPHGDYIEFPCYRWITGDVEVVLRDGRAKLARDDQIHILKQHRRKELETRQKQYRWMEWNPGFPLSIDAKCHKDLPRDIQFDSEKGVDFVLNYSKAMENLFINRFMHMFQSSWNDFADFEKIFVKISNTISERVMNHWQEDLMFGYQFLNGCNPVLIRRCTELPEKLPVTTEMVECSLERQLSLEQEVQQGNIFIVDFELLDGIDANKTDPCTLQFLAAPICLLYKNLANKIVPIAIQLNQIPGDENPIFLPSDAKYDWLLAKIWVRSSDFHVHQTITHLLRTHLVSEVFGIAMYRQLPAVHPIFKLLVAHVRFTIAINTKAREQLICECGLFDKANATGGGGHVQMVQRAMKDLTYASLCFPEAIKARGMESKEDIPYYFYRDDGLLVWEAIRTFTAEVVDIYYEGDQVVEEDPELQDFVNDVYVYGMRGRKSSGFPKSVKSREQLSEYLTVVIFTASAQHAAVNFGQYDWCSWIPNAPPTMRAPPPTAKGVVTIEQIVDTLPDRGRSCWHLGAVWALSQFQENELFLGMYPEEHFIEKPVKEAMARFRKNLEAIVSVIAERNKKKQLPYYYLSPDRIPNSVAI
Put plainly: Potency to inhibit oxidation of arachidonic acid by recombinant human 5-lipoxygenase.

Some results are limits rather than exact numbers.

For orientation: IC50 means the concentration that inhibits the measured activity by half. In the case of `O=C1OCc2c1cc1cc(OCc3cccc(C4(O)CC5COC(C4)O5)c3)ccc1c2-c1ccoc1` (stereo in doubt; 3v), the half-inhibitory concentration (IC50) in the test listed under Homo sapiens [1] was 2100 nM; in the test listed under Homo sapiens [2], 21 nM; in test [3], 340 nM.
Turning to `COC(=O)c1cc(Cc2ccccc2)c2ccc(OCc3cccc(C4(O)CCOCC4)c3)cc2c1`, the results for the IC50 (in the test filed under Homo sapiens [2] (Homo sapiens); in test [3]) were more than 70 nM and more than 6000 nM, respectively.
On to `O=C1OCc2c1cc1cc(OCc3cccc(C4(O)CCOCC4)c3)ccc1c2-c1ccc(F)cc1`, for which the IC50 amounted to 410 nM in the test filed under Homo sapiens [1] (Homo sapiens, Blood); 3 nM in the test filed under Homo sapiens [2] (Homo sapiens); 140 nM in test [3].
In the case of `CC(O)c1cc(-c2ccccc2)c2ccc(OCc3cccc(C4(O)CCOCC4)c3)cc2c1` (centres undefined), the IC50 came to 675 nM in the test listed under Homo sapiens [1] (Homo sapiens, Blood); 28 nM in the test listed under Homo sapiens [2] (Homo sapiens); 520 nM in test [3].
For `COC1CC(O)(c2cccc(COc3ccc4c(-c5ccccc5)c5c(cc4c3)C(=O)OC5)c2)CCO1` (centres undefined) the same measures were 120 nM, 2 nM and 23 nM.
For `CC1(C)COC(c2cc(-c3ccoc3)c3ccc(OCc4cccc(C5(O)CCOCC5)c4)cc3c2)=N1`, in that order: 2900 nM, 17 nM and 190 nM.
For `O=C1OCc2c1cc1cc(OCc3cccc(C4(O)CCOCC4)c3)ccc1c2-c1ccccc1F`, in that order: 1800 nM, 18 nM and 360 nM.
On to `COC1(c2cc(F)cc(OCc3ccc4c(ccc(=O)n4C)c3)c2)CCOCC1` [ZD-2138], for which the IC50 is 80 nM in the test filed under Homo sapiens [1] (Homo sapiens, Blood); 10 nM in the test listed under Homo sapiens [2] (Homo sapiens); 330 nM in test [3].
In the case of `OC1(c2cccc(COc3ccc4c(-c5ccoc5)cc(C5=NCCS5)cc4c3)c2)CCOCC1`, the half-maximal inhibitory concentration (IC50) amounted to 75 nM in the test listed under Homo sapiens [1] (Homo sapiens, Blood); 2 nM in the test listed under Homo sapiens [2] (Homo sapiens); 50 nM in test [3].
Consider `O=C1OCc2c1cc1cc(OCc3cccc(C4(O)CC5COC(C4)O5)c3)ccc1c2-c1ccccc1` (centres undefined), for which the IC50 in the test listed under Homo sapiens [1] (Homo sapiens, Blood) is 540 nM; in the test listed under Homo sapiens [2] (Homo sapiens), 6 nM; in test [3], 240 nM.
For `N#Cc1cc(-c2ccoc2)c2ccc(OCc3cccc(C4(O)CCOCC4)c3)cc2c1` the same measures were 10 nM, 2 nM and 30 nM.
For `COC(C)c1cc(-c2ccccc2)c2ccc(OCc3cccc(C4(O)CCOCC4)c3)cc2c1` (centres undefined) the same measures were more than 1000 nM, 41 nM and 1200 nM.
For `Cn1nnc(-c2cc(-c3ccoc3)c3ccc(OCc4cccc(C5(O)CCOCC5)c4)cc3c2)n1`, in that order: 80 nM, 2 nM and 80 nM.
Take `CC1(C)OC(=O)c2cc3cc(OCc4cccc(C5(O)CCOCC5)c4)ccc3c(-c3ccccc3)c21`: the IC50 is more than 3000 nM in the test filed under Homo sapiens [1] (Homo sapiens, Blood); 80 nM in the test listed under Homo sapiens [2] (Homo sapiens); more than 6000 nM in test [3].
For `O=C(c1cccnc1)c1cc(-c2ccoc2)c2ccc(OCc3cccc(C4(O)CCOCC4)c3)cc2c1`, the IC50 in the test listed under Homo sapiens [1] (Homo sapiens, Blood) was determined as 370 nM; in the test filed under Homo sapiens [2] (Homo sapiens), 7 nM; in test [3], 120 nM.
On to `CC1CC(O)(c2cccc(COc3ccc4c(-c5ccccc5)c5c(cc4c3)C(=O)OC5)c2)CC(C)O1` (centres undefined), for which the 50% inhibitory concentration (IC50) in the test listed under Homo sapiens [1] (Homo sapiens, Blood) was found to be 900 nM; in the test filed under Homo sapiens [2] (Homo sapiens) it was 3 nM; in test [3], 180 nM.
Turning to `COc1ccc(-c2c3c(cc4cc(OCc5cccc(C6(O)CCOCC6)c5)ccc24)C(=O)OC3)cc1`, the half-inhibitory concentration (IC50) in the test filed under Homo sapiens [2] (Homo sapiens) was 89 nM; in test [3], 6000 nM.
As for `Cn1nnnc1-c1cc(-c2ccccc2)c2ccc(OCc3cccc(C4(O)CCOCC4)c3)cc2c1`, the IC50 was more than 10000 nM in the test listed under Homo sapiens [1] (Homo sapiens, Blood); more than 67 nM in the test filed under Homo sapiens [2] (Homo sapiens); 3000 nM in test [3].
For `O=C1OCc2c1cc1cc(OCc3cccc(C4(O)CCOC(O)C4)c3)ccc1c2-c1ccccc1` (centres undefined) the same measures were 1600 nM, 15 nM and 810 nM.
The compound `O=C(O)c1cc(-c2ccccc2)c2ccc(OCc3cccc(C4(O)CCOCC4)c3)cc2c1` returned an IC50 in the test filed under Homo sapiens [2] (Homo sapiens) of 190 nM.
Regarding `CCCCc1cc(C(=O)OC)cc2cc(OCc3cccc(C4(O)CCOCC4)c3)ccc12`, the 50% inhibitory concentration (IC50) in the test filed under Homo sapiens [2] (Homo sapiens) was 15 nM; in test [3] it was 2200 nM.
With `O=C1OCc2c1cc1cc(OCc3cccc(C4(O)CCOCC4)c3)ccc1c2-c1ccsc1`, the half-inhibitory concentration (IC50) in the test listed under Homo sapiens [1] (Homo sapiens, Blood) came out at 50 nM; in the test listed under Homo sapiens [2] (Homo sapiens), 2 nM; in test [3] it was 27 nM.
In turn, `CC(c1cc2ccccc2s1)N(O)C(N)=O` (centres undefined) [ZILEUTON] had an IC50 in the test filed under Homo sapiens [1] (Homo sapiens, Blood) of 2000 nM.
For the compound `O=C1OCc2c1cc1cc(OCc3cccc(C4(O)CC5C=CC(C4)O5)c3)ccc1c2-c1ccccc1` (centres undefined), the IC50 was more than 3000 nM in the test listed under Homo sapiens [1] (Homo sapiens, Blood); 27 nM in the test listed under Homo sapiens [2] (Homo sapiens); 400 nM in test [3].
For `O=C1CC(O)(c2cccc(COc3ccc4c(-c5ccccc5)c5c(cc4c3)C(=O)OC5)c2)CCO1` (centres undefined), in that order: more than 3000 nM, 35 nM and 390 nM.
For the compound `O=C1OCc2c1cc1cc(OCc3cccc(C4(O)CCOCC4)c3)ccc1c2-c1ccccc1`, the IC50 stood at 140 nM in the test listed under Homo sapiens [1] (Homo sapiens, Blood) and 2 nM in the test listed under Homo sapiens [2] (Homo sapiens).
Consider `OC1(c2cccc(COc3ccc4c(-c5ccoc5)cc(C5=NCCO5)cc4c3)c2)CCOCC1`, for which the IC50 in the test listed under Homo sapiens [1] (Homo sapiens, Blood) was 50 nM; in the test listed under Homo sapiens [2] (Homo sapiens) it was 3 nM; in test [3] it was 70 nM.
For `CCc1cc(-c2ccccc2)c2ccc(OCc3cccc(C4(O)CCOCC4)c3)cc2c1`, in that order: more than 1000 nM, 10 nM and 760 nM.
As for `N#Cc1cc(-c2ccccc2)c2ccc(OCc3cccc(C4(O)CCOCC4)c3)cc2c1`, the IC50 in the test listed under Homo sapiens [1] (Homo sapiens, Blood) was determined as 100 nM; in the test filed under Homo sapiens [2] (Homo sapiens) it was 3 nM; in test [3], 120 nM.
Turning to `OC1(c2cccc(COc3ccc4c(-c5ccoc5)cc(-c5nc6ccccc6s5)cc4c3)c2)CCOCC1`, the results for the half-maximal inhibitory concentration (IC50) (in the test listed under Homo sapiens [2] (Homo sapiens); in test [3]) were more than 62 nM and more than 6000 nM, respectively.
Consider `O=C(c1cc(-c2ccoc2)c2ccc(OCc3cccc(C4(O)CCOCC4)c3)cc2c1)c1nccs1`, for which the half-inhibitory concentration (IC50) in the test filed under Homo sapiens [1] (Homo sapiens, Blood) was 130 nM; in the test filed under Homo sapiens [2] (Homo sapiens), 2 nM; in test [3] it was 50 nM.
For `CC1OC(=O)c2cc3cc(OCc4cccc(C5(O)CCOCC5)c4)ccc3c(-c3ccccc3)c21` (centres undefined) the same measures were more than 3000 nM, 150 nM and 1300 nM.
For `O=C1OCc2c1cc1cc(OCc3cccc(C4(O)CC5CCC(C4)O5)c3)ccc1c2-c1ccccc1` (centres undefined) the same measures were 1000 nM, 8 nM and 320 nM.
For `COc1cccc(-c2c3c(cc4cc(OCc5cccc(C6(O)CCOCC6)c5)ccc24)C(=O)OC3)c1` the same measures were 260 nM, 4 nM and 80 nM.
For `OC1(c2cccc(COc3ccc4c(-c5ccccc5)cc(Cn5ccnc5)cc4c3)c2)CCOCC1`, the half-maximal inhibitory concentration (IC50) in the test filed under Homo sapiens [2] (Homo sapiens) is 40 nM; in test [3], 640 nM.
`N#Cc1cc(-c2ccoc2)c2ccc(OCc3cccc(C4(O)CC5COC(C4)O5)c3)cc2c1` (centres undefined): the 50% inhibitory concentration (IC50) in the test listed under Homo sapiens [1] (Homo sapiens, Blood) worked out at 150 nM; in the test listed under Homo sapiens [2] (Homo sapiens), 3 nM; in test [3] it was 190 nM.
For `O=C1OCc2c1cc1cc(OCc3cccc(C4(O)CCOCC4)c3)ccc1c2-c1ccc(Cl)cc1` the same measures were more than 3000 nM, 26 nM and 5500 nM.
For the compound `O=C1OCc2c1cc1cc(OCc3cccc(C4(O)CCOCC4)c3)ccc1c2-c1ccccc1Cl`, the IC50 in the test filed under Homo sapiens [1] (Homo sapiens, Blood) stood at 1100 nM; in the test listed under Homo sapiens [2] (Homo sapiens) it was 11 nM; in test [3], 380 nM.
For `COC(=O)c1cc(-c2ccccc2)c2ccc(OCc3cccc(C4(O)CCOCC4)c3)cc2c1`, in that order: 100 nM, 3 nM and 70 nM.
As for `O=C(c1ccccc1)c1cc(-c2ccoc2)c2ccc(OCc3cccc(C4(O)CCOCC4)c3)cc2c1`, the IC50 in the test listed under Homo sapiens [1] (Homo sapiens, Blood) came out at 200 nM; in the test listed under Homo sapiens [2] (Homo sapiens), 1 nM; in test [3], 70 nM.
`O=C1OCc2c1cc1cc(OCc3cccc(C4(O)CC5COC(C4)O5)c3)ccc1c2-c1ccoc1` (stereo in doubt; 3u): the IC50 in the test filed under Homo sapiens [2] turned out to be 7 nM; in test [3], 140 nM.
Consider `OCc1cc(-c2ccccc2)c2ccc(OCc3cccc(C4(O)CCOCC4)c3)cc2c1`, for which the concentration for half-maximal inhibition (IC50) was 9 nM in the test filed under Homo sapiens [2] (Homo sapiens) and 260 nM in test [3].
`O=C1OCc2c1cc1cc(OCc3cccc(C4(O)CCOCC4)c3)ccc1c2-c1ccoc1`: the half-maximal inhibitory concentration (IC50) in the test listed under Homo sapiens [1] (Homo sapiens, Blood) was 100 nM; in the test listed under Homo sapiens [2] (Homo sapiens) it was 2 nM; in test [3], 26 nM.
In the test filed under Homo sapiens [2] (Homo sapiens), `CC(C)(O)c1cc(-c2ccccc2)c2ccc(OCc3cccc(C4(O)CCOCC4)c3)cc2c1` returned an IC50 of 59 nM.
For the compound `OC1(c2cccc(COc3ccc4c(-c5ccccc5)cc(-c5nn[nH]n5)cc4c3)c2)CCOCC1`, the IC50 in the test filed under Homo sapiens [1] (Homo sapiens, Blood) was more than 3000 nM; in the test filed under Homo sapiens [2] (Homo sapiens), more than 700 nM; in test [3], more than 6000 nM.
Take `O=C1OCc2c1cc1cc(OCc3cccc(C4(O)CCOCC4)c3)ccc1c2-c1ccco1`: the IC50 worked out at 450 nM in the test filed under Homo sapiens [1] (Homo sapiens, Blood); 5 nM in the test filed under Homo sapiens [2] (Homo sapiens); 280 nM in test [3].

Source of the values: ChEMBL document CHEMBL1129067, “Dioxabicyclooctanyl naphthalenenitriles as nonredox 5-lipoxygenase inhibitors: structure-activity relationship study directed toward the improvement of metabolic stability” (J Med Chem, 1996).
